Measurements as given in ChEMBL document CHEMBL4699650, “SAR Investigation and Discovery of Water-Soluble 1-Methyl-1,4-dihydroindeno[1,2-c]pyrazoles as Potent Tubulin Polymerization Inhibitors” (J Med Chem, 2020).

Assays:
[1] = system: A549; assay: Antiproliferation activity against human A549 cells assessed as cell growth inhibition measured after 72 hrs by MTT assay; assay type: functional
Summary of the method: (§1)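 Cells grown in RPMI-1640 with 10% FBS at 37 °C, 5% CO2, seeded at 4−7 × 10³ cells/well and left to adhere overnight. Exposed to a range of concentrations for 72 h, then MTT (2.5 mg/mL stock) added for 4 h. Formazan dissolved in DMSO and absorbance read at 570 nm. GI50 taken as the concentration giving 50% growth inhibition, reported as mean ± SD of at least three independent experiments.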

[2] = Aqueous solubility of compound in DMSO at pH 7.4 by HPLC analysis; assay type: physicochemical; settings: aqueous medium
Summary of the method: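 Solubility measured at pH 7.4. DMSO stock (10 mg/mL) diluted in methanol to five levels to build an HPLC peak-area standard curve. Compound added to 1 mL buffer to make a saturated solution, and the peak area of that solution analysed by HPLC on a C18 column. Solubility calculated from the standard curve.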

[3] = system: HCT-116; assay: Antiproliferation activity against human HCT116 cells assessed as cell growth inhibition measured after 72 hrs by MTT assay; assay type: functional; summary of the method: as §1
[4] = system: HepG2; assay: Antiproliferation activity against human HepG2 cells assessed as cell growth inhibition measured after 72 hrs by MTT assay; assay type: functional; summary of the method: as §1
[5] = Inhibition of porcine brain tubulin polymerization measured every 60 sec for 60 mins in presence of GTP by fluorescence assay; parameters: species or system Sus scrofa
Summary of the method: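 Fluorescence kit assay using 2 mg/mL porcine brain tubulin with 2 mM MgCl₂, 0.5 mM EGTA, 1 mM GTP and 15% glycerol. Compound at various concentrations preincubated 1 min at 37 °C before adding the tubulin mix. Read at ex 355/em 460 nm every 60 s for 60 min. IC50 is the concentration giving 50% inhibition at 60 min; mean ± SD of ≥3 independent experiments.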

[6] = system: HepG2; assay: Antitumor activity against human HepG2 cells xenografted in Balb/c mouse assessed as reduction in tumor volume administered orally as 0.5% MC suspension for 21 days relative to control; assay type: functional; parameters: scale not given: the % may be the effect or the level left; settings: time 21 day
[7] = Lipophilicity, log P of the compound in DMSO and n-octanol at pH 7.4 incubated for 10 hrs under stirred condition by HPLC analysis; assay type: physicochemical; settings: n-octanol / aqueous phase pH 7.4, pH 7.4
Summary of the method: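 Partition between n-octanol and water: mixture stirred at room temperature for 10 h, then left at 4 °C overnight. Each phase analysed separately by HPLC on a C18 column. Log P taken from the ratio of peak areas in n-octanol and water.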

With `CCOc1cccc(Nc2nn(C)c3c2Cc2cc(OCC)c(OCC(N)=O)cc2-3)c1` as the compound, how does the GI50 [1] read?
Its GI50 is 0.0232 µM.

And the solubility [2]?
The solubility was less than 5 µg/mL.

What about the GI50 [3] of the same compound?
The GI50 was 0.0396 µM.

And the GI50 [4]?
The GI50 was 0.0086 µM.

What about the IC50 [5] of the same compound?
The IC50 was 4.1 µM.

What about the Activity [6] of the same compound?
Its Activity is 50%.

And the logD at 10 h [7]?
Its logD at 10 h is 3.18.
